Read-outs that look alike come from different tables or passages of the source.
Experiments:
[1] = Safety: adverse events in the phase 1 study; type: in vivo, human
[2] = cited from earlier work
[3] = type: in vivo, human; conditions: for total radioactivity in whole blood lower than that in plasma: based on mean Cmax and AUCinf; for time to maximum concentration (post-dose): single IV bolus
How it was run: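 Six healthy and six HD adult males received one 1 mL IV bolus of [14C]-labelled test compound in 0.9% NaCl: 100 μCi, about 200 μg, 1.7–3.0 μg/kg. HD subjects were dosed via the dialysis port after the last weekly dialysis. Plasma aliquots were counted by LSC; whole blood was combusted in an oxidizer before LSC. Results were converted to ng-eq. Noncompartmental analysis used actual sample times and dose: Cmax, tmax, AUClast, AUCinf, t1/2, CL, Vz.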

[4] = test system: other receptors, ion channels, or transporters; conditions: other than kappa-opioid receptor; cited from earlier work
[5] = Mass balance: recovery of radioactive dose in urine, feces and dialysate; type: in vivo, human; conditions: subjects on hemodialysis; sum of all dialysis treatments (3 times per week, 4 h); total radioactivity (LSC); mean, n = 6
[6] = Metabolite profiling in pooled fecal homogenate; type: in vivo, human; conditions: subjects on hemodialysis
[7] = test system: CYP1A2, CYP2C19, CYP2C8, CYP2C9, CYP2D6, or CYP3A; conditions: human hepatic microsomes or in vitro hepatocytes; cited from earlier work

SMILES: CC(C)C[C@@H](NC(=O)[C@@H](Cc1ccccc1)NC(=O)[C@H](N)Cc1ccccc1)C(=O)N[C@H](CCCCN)C(=O)N1CCC(N)(C(=O)O)CC1 [Difelikefalin, 4-amino-1-[(2R)-6-amino-2-[[(2R)-2-[[(2R)-2-[[(2R)-2-amino-3-phenylpropanoyl]amino]-3-phenylpropanoyl]amino]-4-methylpentanoyl]amino]hexanoyl]piperidine-4-carboxylic acid]
- TEAEs considered by the investigator unrelated to study treatment ([1]; all 12 participants): 17 of 24
- subjects reporting treatment-emergent AEs (TEAEs) ([1]; healthy subjects, of n = 6): three of the six
- abuse potential, physical dependence, respiratory depression [2]: no abuse potential, no physical dependence, and no respiratory depression effects
- total radioactivity in whole blood lower than that in plasma ([3]; healthy subjects): ~45%
- time to maximum concentration (post-dose) ([3]; healthy subjects, plasma total radioactivity): 5 min
- mean AUC, subjects on HD versus healthy subjects ([3]; plasma total radioactivity, ratio of mean AUC, HD higher): approximately 11 fold
- total radioactivity in whole blood lower than that in plasma ([3]; subjects on hemodialysis): approximately 38%
- time to maximum concentration (post-dose) ([3]; subjects on hemodialysis, plasma total radioactivity): 5 min
- activity at other receptors, ion channels, or transporters [4]: no activity at other receptors, ion channels, or transporters
- Percent of dose recovered in dialysate [5]: 19.5%
- share of total radioactivity excreted in feces recovered as unchanged difelikefalin [6]: 84.8%
- metabolism by cytochrome P450 (CYP) enzymes [7]: not metabolized

From article PMC10450003 (Clinical Pharmacokinetics, 2023)
